Screens as filed in PubChem.
An excerpt weighted towards active compounds, which were near 3.4% of everything screened.
RanGTP-Imp inh – inhibitors of RanGTP-importin-beta interaction, primary screen, biochemical, FRET, CFP-Ran, YFP-importin-beta, homogeneous. Ran GTPase (GTP-bound) - importin-beta complex. cell-free CFP-Ran/YFP-importin-beta FRET ratio. inhibition, % (test concentration not listed). hit rate 1.1% among 300,000;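 active = more than half of the replicate wells show a fall in the fluorescence ratio signal beyond about 16%, limit read from the data, passing the limit was not always enough; inconclusive = exactly half of the replicate wells pass the set limit; inactive = fewer than half of replicates pass the limit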
Wee1 stabilizer – Wee1 degradation inhibitors, primary screen, cell-based, HeLa, Wee1K328M-luciferase, luminescence; Wee1-like protein kinase (Homo sapiens), P30291; HeLa Luc-Wee1K328M stability; 100% = proteasome inhibitor MG132 effect; reporter increase, % at 5 µM; hit rate 1.2% among 220,000;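 active = activation above the mean of all tested compounds plus 3 SD, set per screening run, cut at about 8.8% in these data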;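 also: cells exposed to compound for 20 h before luminescence read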
Runt-SMMHC FRET – inhibitors of RUNX1 Runt–CBFb-SMMHC binding, primary screen, biochemical, FRET, Cerulean-Runt, Venus-CBFb-SMMHC, uHTS; Cerulean-Runt/Venus-CBFb-SMMHC FRET ratio 530/480, 1 h; inhibition, % at 20 µM; hit rate 0.74% among 220,000;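 active = mean inhibition across duplicate retests at 20 µM reaching about 50%, limit read from the data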;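 also: inhibitors lower the FRET ratio by blocking Runt binding to CBFb-SMMHC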
Target sequence (Q01196 whole entry, looked up): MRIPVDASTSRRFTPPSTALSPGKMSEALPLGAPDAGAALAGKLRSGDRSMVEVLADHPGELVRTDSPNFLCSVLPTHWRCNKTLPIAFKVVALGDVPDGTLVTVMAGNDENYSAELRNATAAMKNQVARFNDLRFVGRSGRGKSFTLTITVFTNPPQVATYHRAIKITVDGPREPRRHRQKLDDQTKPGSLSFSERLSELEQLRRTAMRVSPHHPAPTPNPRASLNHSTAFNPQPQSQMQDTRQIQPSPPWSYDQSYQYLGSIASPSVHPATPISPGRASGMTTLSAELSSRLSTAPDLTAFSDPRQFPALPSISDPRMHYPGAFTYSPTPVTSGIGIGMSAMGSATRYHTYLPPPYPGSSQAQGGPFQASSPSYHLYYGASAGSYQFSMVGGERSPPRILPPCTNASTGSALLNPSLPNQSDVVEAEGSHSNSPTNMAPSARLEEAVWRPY
Target sequence (Q13951 whole entry, looked up): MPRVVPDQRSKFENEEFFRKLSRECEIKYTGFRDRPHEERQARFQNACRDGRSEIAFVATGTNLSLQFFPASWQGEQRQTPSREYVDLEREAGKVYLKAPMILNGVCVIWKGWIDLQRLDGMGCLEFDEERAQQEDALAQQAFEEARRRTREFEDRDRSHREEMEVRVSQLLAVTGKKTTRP
Efa HMGR inh – inhibitors of E. faecalis class II HMGR, primary screen, biochemical, Enterococcus faecalis. HMG-CoA reductase (Enterococcus faecalis, mvaE). purified E. faecalis HMGR, NADPH absorbance 340 nm kinetic. inhibition, % at 10 µM. hit rate 0.41% among 190,000;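 active = inhibition above a set limit, the median over all tested compounds plus 3 SD, cut at about 9.5% in these data; inconclusive = no clear call, values can overlap the other calls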;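 also: enzyme runs in reverse so mevalonate oxidation gives rising NADPH absorbance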
Runt-CBFb FRET – inhibitors of RUNX1 Runt–CBFb binding, primary screen, biochemical, FRET, Cerulean-Runt, Venus-CBFb, uHTS; Cerulean-Runt/Venus-CBFb FRET ratio 530/480, 1 h; hit rate 0.46% among 220,000; Runt-related transcription factor 1 (Homo sapiens) + Core-binding factor subunit beta …; inhibition, % at 20 µM; AID 1496, 2009;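 active = inhibition over about 50% at 20 µM in the single-dose screen, limit read from the data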
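Assay system: Cerulean-Runt domain fusion protein, energy donor; Signal: fluorescence energy transfer, 422 nm excitation, 530/480 nm emission; Timing: 1 h compound exposure, room temperature; Control set: unlabeled CBFb; Medium: Tris buffer pH 7.5 with salts and BSA; Compound: single test concentration of 20 µM, 1% DMSO final; Probe or stimulus: Venus-CBFb 100 nM.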
PHOSPHO1 inh – PubChem AID 1565. Phosphoethanolamine/phosphocholine phosphatase (Homo sapiens), Q8TCT1. recombinant PHOSPHO1, absorbance phosphatase assay. inhibition, % at 13.3 µM. hit rate 1.1% among 290,000; in the data active = inhibition above about 60%
Hits are given with their value; n = inactive; u = inconclusive; x = no result given.

SMILES	RanGTP-Imp inh	Wee1 stabilizer	Runt-SMMHC FRET	Efa HMGR inh	Runt-CBFb FRET	PHOSPHO1 inh
O=C(NCCCN1CCOCC1)c1ccc(NS(=O)(=O)c2ccccc2)cc1	n	x	x	x	x	n
COCCn1nnnc1SCC(=O)c1ccccc1	n	n	n	n	84	n
Cc1ccccc1Nc1nc(CSc2nnc(-c3ccoc3C)n2C)cs1	n	n	n	n	n	69
C[C@@H]1NC(=O)c2cc([N+](=O)[O-])cc(I)c2OCC[C@@H](C(=O)NC(CC(=O)O)C(N)=O)NC(=O)[C@H](CCC(=O)O)NC1=O (some centres undefined)	x	n	n	n	n	n
O=C(CSc1ncnc2ccccc12)NCC(=O)c1ccccc1	n	10	n	n	n	n
C=CCOc1ccc(/C=C2\SC(=S)N(NS(=O)(=O)c3ccc(C)cc3)C2=O)cc1	n	x	x	x	x	n
C=C1Cn2c(nnc2-c2ccc(Cl)cc2)S1	u	n	n	n	n	69.7
c1csc(-c2ccn[nH]2)c1	n	n	n	x	n	n
CN(c1ccc(C(=O)N2CCCCC2)cc1)S(=O)(=O)c1ccccc1	n	n	n	31	n	n
CC(C)(CC(=O)O)CC(=O)Nc1ccc2c(c1)ncn2CCc1ccccc1	n	x	x	x	x	n
CC(=O)Nc1ccc(/C(C)=N/NS(=O)(=O)c2ccc(C)cc2)cc1	n	n	n	n	n	n
O=C(CSc1cccc[n+]1[O-])c1cc2ccccc2o1	n	n	n	n	n	79.4
O=C(CN1C(=O)CCSc2ccc(S(=O)(=O)N3CCOCC3)cc21)Nc1cccc(F)c1	n	x	x	x	x	n
CC(=O)Cn1cnc2c(sc3nc(C)cc(C)c32)c1=O	n	n	n	x	n	n
COc1ccccc1N1C(=NC(=O)CCc2ccccc2)SC2CS(=O)(=O)CC21 (centres undefined)	n	x	x	x	x	n
C/C(N)=C(/C#N)C(=O)CSc1nncn1-c1ccccc1	n	n	n	n	n	68
C=C1CCC[C@]2(C)C[C@H]3OC(=O)C(CN(Cc4ccc(OC)c(OC)c4)CC(C)O)[C@H]3CC12 (some centres undefined)	n	x	x	x	x	n
COc1ccc([N+](=O)[O-])cc1NC(=O)CSc1nccc(C)n1	n	n	n	n	n	n
CC(C)C(NC(=O)c1ccc2c(c1)OCO2)C(=O)N/N=C/c1cccs1 (centres undefined)	n	n	n	n	n	n
COc1cc(CNc2ccc(CNc3ncn[nH]3)cc2)ccc1OCc1ccccc1	n	10	n	n	n	n
COc1ccc(/C=C2\OC(=O)c3c(OC)cccc32)cc1OC	38.8	n	n	n	n	n
Cc1ccccc1-n1c(SCC(=O)Nc2ccccc2)nc2nc3c(cc2c1=O)CCCC3	n	n	n	13	n	n
CC/C(=N\NC(=O)c1ccc(N(C)C)cc1)c1ccccc1	n	9.5	n	n	n	n
Cc1nc(C(C)NC(=O)c2cc(COc3ccc(C)c(C)c3)on2)c(C)s1 (centres undefined)	n	x	x	x	x	n
O=c1oc2ccccc2cc1N1CCOCC1	n	9.3	n	n	n	n
SMILES	RanGTP-Imp inh	Wee1 stabilizer	Runt-SMMHC FRET	Efa HMGR inh	Runt-CBFb FRET	PHOSPHO1 inh
COc1ccc2[nH]cc(/C=C/C(=O)c3ccccc3)c2c1	25.5	n	n	x	n	n
CC(C)c1ccc2[nH]c(O)c(N=NC(=O)c3cccc(S(=O)(=O)Nc4cccc(Cl)c4)c3)c2c1	n	10.6	n	x	n	n
O=C(Nc1ccccn1)C1CCCN(c2ncnc3c2nc2n3CCCCC2)C1 (centres undefined)	n	x	x	x	x	n
c1ccc(Cc2nnc3sc(-c4ccco4)nn23)cc1	u	n	n	n	n	96
CC(=NCc1cccnc1)C1=C(O)c2ccccc2C1=O	n	n	n	n	n	n
O=C(NCC(=O)N1CCN(c2ccccc2O)CC1)c1cccs1	n	x	x	x	x	x
Cc1cccc(N2CCN(C(=O)CCNS(=O)(=O)c3ccc4c(c3)oc(=O)n4C)CC2)c1C	n	x	x	x	x	62.9
COc1ccc(C(=S)NCS(=O)(=O)c2ccc(C)cc2)cc1	n	n	n	n	n	n
CCOC(=O)c1nnn(-c2nonc2N)c1-c1ccc(Br)cc1	n	9.5	n	n	n	n
N#Cc1c(-c2ccccc2)c(C#N)c2nc3ccccc3n2c1N	n	n	94	n	82	n
CN1CCN(c2nc3ccccc3nc2C(C#N)S(=O)(=O)c2ccccc2)CC1 (centres undefined)	64	n	n	x	n	n
COc1ccc(-n2cnnc2SCC(=O)N2CCN(c3ccccc3)CC2)cc1	n	n	n	n	n	93
CCN(CC)Cc1c(O)ccc2cc(-c3nc4ccccc4n3C)c(=O)oc12	132	x	x	x	x	n
CC1CCCN(C(=O)CCS(=O)(=O)c2cc3c(cc2Cl)NC(=O)CO3)C1 (centres undefined)	n	x	x	x	x	n
CCOc1ccc2noc3c2c1C(=O)c1ccccc1-3	n	n	n	n	n	62
COc1ccc(-n2nnnc2SCC(=O)Nc2cccc(O)c2)cc1	n	x	x	x	x	n
CCOC(=O)C1CCN(c2cc(=O)n(-c3ccccc3Cl)c(=O)[nH]2)CC1	59	n	n	n	n	n
Cc1ccc(C)c(S(=O)(=O)c2c(N)n(/N=C/c3ccco3)c3nc4ccccc4nc23)c1	n	n	67	n	n	n
O=C(Nc1ccc(Cl)c(S(=O)(=O)N2CCOCC2)c1)c1ccc(OCC2CCCO2)cc1 (centres undefined)	u	n	n	n	n	n
Cc1ccc(S(=O)(=O)c2cc3c(=O)n4ccccc4nc3n(CCCN3CCOCC3)c2=N)cc1C	135	x	x	x	x	n
O=C(NNC(=S)Nc1ccccc1)c1ccc(O)cc1	n	n	n	x	n	n
Cc1nn(CC(=O)N2CCC(N3CCCCC3)CC2)c(=O)c2c1sc1ccccc12	n	x	x	x	x	n
O=C(CN1CCOCC1)Nc1ccc(N2CCN(c3ccccc3)CC2)c(F)c1	n	n	n	n	n	n
Cc1ccc(C(=O)Oc2ccc3ccc(=O)oc3c2)cc1	n	x	x	x	x	n
Cc1cc(NC(=O)COC(=O)C2CCC(=O)N2)c([N+](=O)[O-])cc1C (centres undefined)	n	n	n	n	n	n
COc1ccc(N2CCN(S(=O)(=O)/C=C/c3ccccc3)CC2)cc1	n	9.3	n	n	n	n
CCC(=O)Nc1nc2ccc3sc(C)nc3c2s1	n	n	n	n	n	64
Cc1ccc(S(=O)(=O)CNC(=S)c2cccc(C)c2)cc1	n	n	n	n	n	90.4
